Experimental data as given in ChEMBL document CHEMBL1125833, “Anxiolytic properties of certain annelated [1,2,4]triazolo[1,5-c]pyrimidin-5(6H)-ones” (J Med Chem, 1991).
pIC50: −log10 of the molar value.

Assays:
[1] = target: GABA-A receptor; anion channel; assay: Displacement of [3H]flunitrazepam (FNZ) from GABA-A benzodiazepine receptor in rat forebrain
[2] = target: GABA-A receptor; anion channel (Rattus norvegicus) (UniProt O09028+P15431+P18506+P18508+P19969+P20236+P23574+P23576+P28471+P28473+P30191+P62813+P63079+P63138+Q91ZM7+Q9ES14); assay: GABA ratio measured by the IC50 in the absence of GABA compared to the IC50 in the presence of GABA in rats.
Procedure, shortened: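 Modified [3H]flunitrazepam binding in rat forebrain, with IC50 measured with and without GABA. Ratio = IC50 without GABA divided by IC50 with GABA.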

[3] = system: Rattus norvegicus; assay: Anxiolytic response at 30 mg/Kg measured by antagonism of pentylenetetrazole discriminative stimuli in rats.; assay type: functional
[4] = system: Rattus norvegicus; assay: Compound tested for its effect on conflict(FR) operant responding of rats at a dose of 10.0 mg/kg administered perorally.; assay type: functional; details: route oral
Procedure, shortened: (§1)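 Cook-Davidson conflict procedure in rats given oral doses. Rats lever-press for milk reward with shock (conflict, FR) and without shock (nonconflict, VI). Value is % change in response rate, with significance set at P < 0.05. The minimally effective oral dose is taken as the dose raising conflict responding or lowering VI responding.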

[5] = system: Rattus norvegicus; assay: Compound tested for its effect on conflict(FR) operant responding of rats at a dose of 30.0 mg/kg administered perorally.; assay type: functional; details: route oral; procedure, shortened: as §1
[6] = system: Rattus norvegicus; assay: Minimal effective oral dose to cause VI response decrement in rats.; assay type: functional; procedure, shortened: as §1
[7] = system: Rattus norvegicus; assay: Compound tested for its effect on Nonconflict(VI) operant responding of rats at a dose of 3.0 mg/kg administered perorally.; assay type: functional; details: route oral; procedure, shortened: as §1
[8] = system: Rattus norvegicus; assay: Minimal effective oral dose to cause increase in conflict response in rats after po administration.; assay type: functional; procedure, shortened: as §1
[9] = system: Rattus norvegicus; assay: Compound tested for its effect on Nonconflict(VI) operant responding of rats at a dose of 30.0 mg/kg administered perorally.; assay type: functional; details: route oral; procedure, shortened: as §1
[10] = system: Rattus norvegicus; assay: Compound tested for its effect on conflict(FR) operant responding of rats at a dose of 1.0 mg/kg administered perorally.; assay type: functional; details: route oral; procedure, shortened: as §1
[11] = system: Rattus norvegicus; assay: Compound tested for its effect on conflict(FR) operant responding of rats at a dose of 3.0 mg/kg administered perorally.; assay type: functional; details: route oral; procedure, shortened: as §1
[12] = organism: Rattus norvegicus; assay: Anxiolytic response measured by antagonism of pentylenetetrazole discriminative stimuli in rats.; assay type: functional
Procedure, shortened: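 Rats trained to discriminate a subconvulsant dose of pentylenetetrazole (PTZ) from vehicle. Test compound given 30 min before the PTZ dose. Antagonism of the PTZ stimulus is scored as the anxiolytic response. ED50 values by probit analysis, with 95% confidence limits.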

[13] = system: Rattus norvegicus; assay: Compound tested for its effect on Nonconflict(VI) operant responding of rats at a dose of 10.0 mg/kg administered perorally.; assay type: functional; details: route oral; procedure, shortened: as §1
[14] = system: Rattus norvegicus; assay: Compound tested for its effect on Nonconflict(VI) operant responding of rats at a dose of 1.0 mg/kg administered perorally.; assay type: functional; details: route oral; procedure, shortened: as §1
[15] = system: Rattus norvegicus; assay: Minimal effective oral dose to cause ethanol interaction in rats.; assay type: functional
Procedure, shortened: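 Rotorod test of ethanol interaction in male Wistar (Crl:(WI)BR) rats, 130–160 g. Vehicle or test compound (0, 1, 3, 10 mg/kg) given orally 30 min before ethanol. Graded ethanol doses given ip 30 min before rotorod testing. Ethanol ED50 reported with confidence limits, P < 0.05.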

[16] = system: Rattus norvegicus; assay: Anxiolytic response at 10 mg/Kg measured by antagonism of pentylenetetrazole discriminative stimuli in rats.; assay type: functional
[17] = system: Rattus norvegicus; assay: Compound tested for its effect on Nonconflict (VI) operant responding of rats at a dose of 10.0 mg/Kg administered perorally.; assay type: functional; procedure, shortened: as §1
[18] = system: Rattus norvegicus; assay: Compound tested for its effect on Nonconflict (VI) operant responding of rats at a dose of 3.0 mg/Kg administered perorally.; assay type: functional; procedure, shortened: as §1
[19] = system: Rattus norvegicus; assay: Compound tested for its effect on conflict (FR) operant responding of rats at a dose of 10.0 mg/Kg administered perorally.; assay type: functional; procedure, shortened: as §1
[20] = system: Rattus norvegicus; assay: Compound tested for its effect on Nonconflict (VI) operant responding of rats at a dose of 30.0 mg/Kg administered perorally.; assay type: functional; procedure, shortened: as §1
[21] = system: Rattus norvegicus; assay: Compound tested for its effect on conflict (FR) operant responding of rats at a dose of 30.0 mg/Kg administered perorally.; assay type: functional; procedure, shortened: as §1
[22] = system: Rattus norvegicus; assay: Compound tested for its effect on conflict (FR) operant responding of rats at a dose of 3.0 mg/Kg administered perorally.; assay type: functional; procedure, shortened: as §1
[23] = system: Rattus norvegicus; assay: Compound tested for its effect on conflict (FR) operant responding of rats at a dose of 1.0 mg/Kg administered perorally.; assay type: functional; procedure, shortened: as §1
[24] = system: Rattus norvegicus; assay: Compound tested for its effect on Nonconflict (VI) operant responding of rats at a dose of 1.0 mg/Kg administered perorally.; assay type: functional; procedure, shortened: as §1

Row | pIC50 [1] | GABA ratio [2] | SMILES | MED [8] | ED50 [12] | further results
1 | 8.62 | 1.6 | Oc1nc2c(c3nc(-c4cccc(F)c4)nn13)CN(Cc1ccccc1)CC2 | – | – | –
2 | 7.57 | 1.06 | COC(=O)CN1CCc2nc(O)n3nc(-c4ccccc4F)nc3c2C1 | – | – | inhibition in vivo at 30 mg/kg [3]: 12%
3 | 6.82 | – | CCN1CCc2nc(O)n3nc(-c4ccccc4F)nc3c2C1 | – | – | –
4 | 9.30 | 0.79 | Oc1nc2ccc(Cl)cc2c2nc(-c3ccccc3F)nn12 | – | – | –
5 | 8.27 | 1.3 | O=S(=O)(c1cccnc1)N1CCc2nc(O)n3nc(-c4ccccc4F)nc3c2C1 | – | – | –
6 | 9.36 | 1.06 | Oc1nc2c(c3nc(-c4ccccc4F)nn13)CN(Cc1ccccc1)CC2 | 10 mg/kg | 0.66 mg/kg | Change in response rate [4]: 206%; Change in response rate [5]: 282%; MED [6]: 30 mg/kg; Change in response rate [7]: -13%; Change in response rate [9]: -52%; Change in response rate [10]: 19%; Change in response rate [11]: 173%; Change in response rate [13]: -44%; Change in response rate [14]: 0%
7 | 8.72 | 1.14 | Oc1nc2c(c3nc(-c4ccccc4F)nn13)CN(Cc1ccncc1)CC2 | – | – | –
8 | 8.27 | 1.7 | Oc1nc2c(c3nc(-c4ccc(F)cc4)nn13)CN(Cc1ccccc1)CC2 | 30 mg/kg | 2.55 mg/kg | Change in response rate [4]: 30%; Change in response rate [5]: 372%; MED [6]: 30 mg/kg; Change in response rate [9]: -38%; Change in response rate [13]: -17%
9 | 8.75 | 0.99 | Cc1ccc(S(=O)(=O)N2CCc3nc(O)n4nc(-c5ccccc5F)nc4c3C2)cc1 | – | – | –
10 | – | – | O=C1C2C=Nc3ccccc3C2=NN1c1ccc(Cl)cc1 (centres undefined) [CGS-9896] | 10 mg/kg | 2.3 mg/kg | MED [15]: 30 mg/kg
11 | 6.35 | – | Oc1nc2c(c3nc(-c4ccccc4F)nn13)CNCC2 | – | – | –
12 | 9.19 | 1.65 | Oc1nc2c(c3nc(-c4ccccc4F)nn13)CN(Cc1ccccn1)CC2 | – | – | inhibition in vivo at 10 mg/kg [16]: 50%
13 | 8.14 | – | Oc1nc2c(c3nc(-c4ccccc4F)nn13)CCCCC2 | 10 mg/kg | 4.4 mg/kg | Change in response rate [17]: 53%; MED [6]: 10 mg/kg; Change in response rate [18]: 11%; Change in response rate [19]: 232%; Change in response rate [20]: 49%; Change in response rate [21]: 236%; Change in response rate [22]: 79%
14 | 8.77 | 1.4 | Oc1nc2c(c3nc(-c4ccccc4Cl)nn13)CN(Cc1ccccc1)CC2 | 3 mg/kg | 0.5 mg/kg | MED [6]: 3 mg/kg; Change in response rate [18]: -40%; Change in response rate [23]: 18%; Change in response rate [24]: 1%; Change in response rate [22]: 58%
15 | < 6.00 | – | CC1c2nc(O)n3nc(-c4ccccc4F)nc3c2CN1Cc1ccccc1 (centres undefined) | – | – | –
16 | 6.98 | – | CC(C)N1CCc2nc(O)n3nc(-c4ccccc4F)nc3c2C1 | – | – | –
